For assay [1], the system named is HL-60. The experiment in a line: Percent of viability for HL-60 cells was determined by dividing number of viable differentiated cells by total number of viable cells, at concentration of 1.0 mM. Type of assay: functional, Homo sapiens. A digest of the protocol:
(§1)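 HL-60 cultures were seeded at 2×10^5/mL with agent added from ethanol or Me2SO, final Me2SO up to 77 mM, and harvested on day 4. Total cells were counted on a Coulter counter, and the viable fraction of total cells was determined by trypan blue exclusion.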

Assay [2] has as its system HL-60. The experiment in a line: Differentiation studies was conducted with the HL-60 human myeloid leukemia cell line and Total cells were counted with a Coulter counter, at a concentration of 2.5 mM. Type of assay: functional. The method, boiled down:
(§2)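 HL-60 cells seeded at 2×10^5/mL with test agent added from ethanol or Me2SO stock; final Me2SO no more than 77 mM. Total cells counted on a Coulter counter on day 4.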

Assay [3] deals with HL-60. The experiment in a line: Differentiation studies was conducted with the HL-60 human myeloid leukemia cell line and total cells were counted with a Coulter counter, at a concentration of 2.0 mM. The assay is classed as functional. The method, boiled down: as §2
The subject of assay [4] is HL-60. The experiment in a line: Percent of viability for HL-60 cells was determined by dividing number of viable differentiated cells by total number of viable cells, at concentration of 2.0 mM. Type of assay: functional, Homo sapiens. The method, boiled down:
as §1

Assay [5] relates to HL-60. The experiment in a line: Percent of viability for HL-60 cells was determined by dividing number of viable differentiated cells by total number of viable cells, at concentration of 2.5 mM. Type of assay: functional, Homo sapiens. A digest of the protocol:
as §1

Assay [6] has as its system HL-60. The experiment in a line: Percent of viability for HL-60 cells was determined by dividing number of viable differentiated cells by total number of viable cells, at concentration of 3.0 mM. The assay is classed as functional, Homo sapiens. The method, boiled down:
as §1

Assay [7] concerns HL-60. The experiment in a line: Percent of differentiated in HL-60 cells was determined by dividing number of viable differentiated cells by total number of viable cells, at a concentration of 3.0 mM. Type of assay: functional, Homo sapiens. A digest of the protocol: (§3)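 HL-60 cells started at 2×10^5/mL and counted on day 4. Test agents were added from ethanol or Me2SO, with final Me2SO at most 77 mM. Differentiation was scored by formazan production, which requires superoxide from living cells. % D is the number of viable differentiated cells divided by the total number of viable cells.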

In assay [8] the test system is HL-60. The experiment in a line: Percent of differentiated in HL-60 cells was determined by dividing number of viable differentiated cells by total number of viable cells, at a concentration of 1.0 mM. Type of assay: functional, Homo sapiens. The method, boiled down: as §3
The test system of assay [9] is HL-60. The experiment in a line: Differentiation studies was conducted with the HL-60 human myeloid leukemia cell line and total cells were counted with a Coulter counter, at a concentration of 1.0 mM. The assay is classed as functional. A digest of the protocol: as §2
Assay [10] relates to HL-60. The experiment in a line: Percent of differentiated in HL-60 cells was determined by dividing number of viable differentiated cells by total number of viable cells, at a concentration of 2.5 mM. The assay is classed as functional, Homo sapiens. A digest of the protocol: as §3
The test system of assay [11] is HL-60. The experiment in a line: Differentiation studies was conducted with the HL-60 human myeloid leukemia cell line and Total cells were counted with a Coulter counter, at a concentration of 3.0 mM. The assay is classed as functional. The method, boiled down:
as §2

Assay [12] relates to HL-60. The experiment in a line: Percent of differentiated in HL-60 cells was determined by dividing number of viable differentiated cells by total number of viable cells, at a concentration of 2.0 mM. Type of assay: functional, Homo sapiens. The method, boiled down: as §3
Assay [13] relates to HL-60. The experiment in a line: Percent of differentiated HL-60 cells was determined by dividing number of viable differentiated cells by total number of viable cells, at a concentration of 0.1 mM. The assay is classed as functional, Homo sapiens. The method, boiled down: as §3
Assay [14] concerns HL-60. The experiment in a line: Percent of differentiated HL-60 cells was determined by dividing number of viable differentiated cells by total number of viable cells, at a concentration of 0.3 mM. The assay is classed as functional, Homo sapiens. The method, boiled down:
as §3

The test system of assay [15] is HL-60. The experiment in a line: Percent of differentiated HL-60 cells was determined by dividing number of viable differentiated cells by total number of viable cells, at a concentration of 0.5 mM. The assay is classed as functional, Homo sapiens. The method, boiled down: as §3
The subject of assay [16] is HL-60. The experiment in a line: Percent of viability for HL-60 cells was determined by dividing number of viable differentiated cells by total number of viable cells, at concentration of 0.4 mM. The assay is classed as functional, Homo sapiens. A digest of the protocol:
as §1

Assay [17] concerns HL-60. The experiment in a line: Percent of differentiated HL-60 cells was determined by dividing number of viable differentiated cells by total number of viable cells, at a concentration of 0.4 mM. Type of assay: functional, Homo sapiens. A digest of the protocol: as §3
The subject of assay [18] is HL-60. The experiment in a line: Differentiation studies was conducted with the HL-60 human myeloid leukemia cell line andTotal cells were counted with a Coulter counter, at a concentration of 0.4 mM. The assay is classed as functional. The method, boiled down: as §2
The test system of assay [19] is HL-60. The experiment in a line: Percent of viability for HL-60 cells was determined by dividing number of viable differentiated cells by total number of viable cells, at concentration of 0.5 mM. Type of assay: functional, Homo sapiens. A digest of the protocol:
as §1

In assay [20] the test system is HL-60. The experiment in a line: Differentiation studies was conducted with the HL-60 human myeloid leukemia cell line andTotal cells were counted with a Coulter counter, at a concentration of 0.5 mM. Type of assay: functional. The method, boiled down: as §2
The test system of assay [21] is HL-60. The experiment in a line: Differentiation studies was conducted with the HL-60 human myeloid leukemia cell line andTotal cells were counted with a Coulter counter, at a concentration of 0.3 mM. The assay is classed as functional. The method, boiled down:
as §2

Assay [22] deals with HL-60. The experiment in a line: Percent of viability for HL-60 cells was determined by dividing number of viable differentiated cells by total number of viable cells, at concentration of 0.1 mM. Type of assay: functional, Homo sapiens. The method, boiled down: as §1
Assay [23] deals with HL-60. The experiment in a line: Percent of viability for HL-60 cells was determined by dividing number of viable differentiated cells by total number of viable cells, at concentration of 0.3 mM. Type of assay: functional, Homo sapiens. A digest of the protocol:
as §1

Assay [24] relates to HL-60. The experiment in a line: Differentiation studies was conducted with the HL-60 human myeloid leukemia cell line and total cells were counted with a Coulter counter, at a concentration of 0.1 mM. Type of assay: functional. A digest of the protocol:
as §2

For assay [25], the system named is HL-60. The experiment in a line: Percent of viability for HL-60 cells was determined by dividing number of viable differentiated cells by total number of viable cells, at concentration of 4.0 mM. Type of assay: functional, Homo sapiens. The method, boiled down: as §1
The test system of assay [26] is HL-60. The experiment in a line: Differentiation studies was conducted with the HL-60 human myeloid leukemia cell line and Total cells were counted with a Coulter counter, at a concentration of 4.0 mM. The assay is classed as functional. A digest of the protocol: as §2
In assay [27] the test system is HL-60. The experiment in a line: Percent of differentiated HL-60 cells was determined by dividing number of viable differentiated cells by total number of viable cells, at a concentration of 4.0 mM. The assay is classed as functional, Homo sapiens. A digest of the protocol:
as §3

Assay [28] has as its system HL-60. The experiment in a line: Percent of differentiated HL-60 cells was determined by dividing number of viable differentiated cells by total number of viable cells, at a concentration of 3.0 mM. Type of assay: functional, Homo sapiens. The method, boiled down: as §3

Each structure is given as a SMILES string.

As for `O=C1CCCCN1CCCCCCN1CCCCC1=O`, the V worked out at 87% in [1], 65% in assay [4], 62% in [5] and 25% in assay [6]. Besides, the Total cells in assay [2] came out at 680000 mL; in [3], 760000 mL; in assay [9], 830000 mL; in assay [11] it was 370000 mL. For the same compound, the D in assay [7] is 87%; in [8], 12%; in assay [10], 72%; in [12], 40%.
`CC1(C)NC(=O)N(CCCCCCN2C(=O)NC(C)(C)C2=O)C1=O`: the D in assay [13] is reported as 9%; in assay [14], 26%; in assay [15], 76%; in assay [17] it was 45%. The V is reported as 53% in assay [16], 43% in assay [19], 96% in assay [22] and 82% in assay [23]. Also, the Total cells in assay [18] was 420000 mL; in assay [20] it was 310000 mL; in assay [21], 480000 mL; in assay [24] it was 870000 mL.
As for `CNC(=O)CCCCCNC(C)=O`, the V stood at 56% in assay [25] and 72% in assay [6]. The Total cells in assay [26] came out at 690000 mL; in assay [11], 680000 mL. Also, the D in assay [27] came to 71%; in assay [28] it was 40%.
Consider `CC(=O)N(CCCCCCN(C(C)=O)C(C)=O)C(C)=O`, for which the results for the Total cells in assay [2], in assay [3] and in assay [11] were 480000 mL, 530000 mL and 300000 mL, respectively. The V in assay [4] came to 71%; in assay [5], 51%; in assay [6], 45%. Also, the D in assay [7] was determined as 80%; in assay [10], 76%; in [12] it was 65%.

These data come from ChEMBL document CHEMBL1123846, “Chemical differentiating agents. Differentiation of HL-60 cells by hexamethylenebis[acetamide] analogues” (1987).
